Data as given in PMC8336461 (Chemical Science, 2021).

How the values were obtained:
[1] = test system: T. brucei brucei Lister 427 bloodstream-form parasites; assay: T. brucei cell viability assay; format: cell-based; conditions: Trypanosoma brucei, 48 h, read-out: T. brucei EC50
In short: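 Parasite EC50 reported as the mean ± standard error of 3 biological replicates. Each biological replicate's EC50 was calculated from technical triplicate data.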

[2] = Hep G2 cytotoxicity assay; format: cell-based; conditions: human, Hep G2 cells
[3] = test system: extracellular L. amazonensis; conditions: read-out: EC50 against L. amazonensis; cited from earlier work
T. brucei = conditions: read-out: EC50 against T. brucei; cited from earlier work

| Compound | EC50 [1] [µM] | CC50 at 72 h [2] [µM] | EC50 [3] [µM] | EC50 (T. brucei) [µM] |
| --- | --- | --- | --- | --- |
| COC(=O)c1[nH]cc(-c2c[nH]c3ccc(Cl)cc23)c1-c1c[nH]c2ccc(Cl)cc12 [Compound 13, lynamicin A] | 8.2 ± 0.45 | > 10 | – | – |
| COC(=O)c1[nH]c(C(=O)OC)c(-c2c[nH]c3ccc(Cl)cc23)c1-c1c[nH]c2ccc(Cl)cc12 [Compound 12, lynamicin D] | 8.3 ± 1 | > 10 | – | – |
| CCCCCCCCCCCCCCCCOP(=O)([O-])OCC[N+](C)(C)C [miltefosine] | – | – | 1.2 | – |
| CC1(C)OB(O)c2cc(NC(=O)c3ccc(F)cc3C(F)(F)F)ccc21 [acoziborole] | – | – | – | 0.6 |
